# Results: ChEMBL document CHEMBL1268908, “Design, synthesis, radiolabeling, and in vivo evaluation of carbon-11 labeled N-[2-[4-(3-cyanopyridin-2-yl)piperazin-1-yl]ethyl]-3-methoxybenzamide, a potential positron emission tomography tracer for the dopamine D(4) receptors” (J Med Chem, 2010)
# Active and inactive are the calls of the source. The rule behind the calls is not given here.
# Tests used:
# [1] = molecular target: 5-hydroxytryptamine receptor 2A (Homo sapiens) (UniProt P28223); assay: Displacement of [3H]MSP from human 5HT2A receptor expressed in HEK293 cells at 1 uM after 90 mins by scintillation counting; format: cell-based
# Sequence of 5-hydroxytryptamine receptor 2A (Homo sapiens) (P28223 whole entry): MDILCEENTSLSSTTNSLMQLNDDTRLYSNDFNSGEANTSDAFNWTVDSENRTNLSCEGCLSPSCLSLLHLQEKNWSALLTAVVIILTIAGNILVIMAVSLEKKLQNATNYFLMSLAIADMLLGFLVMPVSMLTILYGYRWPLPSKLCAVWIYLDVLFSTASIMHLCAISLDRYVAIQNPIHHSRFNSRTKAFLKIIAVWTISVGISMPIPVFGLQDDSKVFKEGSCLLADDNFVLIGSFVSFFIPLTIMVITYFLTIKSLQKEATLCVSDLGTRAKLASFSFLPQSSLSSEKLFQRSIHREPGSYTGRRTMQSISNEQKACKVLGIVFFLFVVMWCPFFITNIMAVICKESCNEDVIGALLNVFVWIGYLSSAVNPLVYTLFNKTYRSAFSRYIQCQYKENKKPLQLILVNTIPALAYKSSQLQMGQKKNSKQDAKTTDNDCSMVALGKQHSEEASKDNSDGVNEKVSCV
# Outline: (§1)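 HEK293 membranes stably expressing rat D2 or human 5-HT1A, 5-HT2A or 5-HT2C receptors, used fresh. Incubated 90 min at 25 °C in 50 mM Tris pH 7.4 with about […] radioligand and 1 μM compound (DMSO or DMF stock diluted ≥1:1000). Nonspecific binding defined by (+)-butaclamol for D2, NAN-190 for 5-HT1A and mianserin for 5-HT2A/2C. PEI-GF/C filtration, scintillation count; % displacement from triplicates, 3–4 repeats.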
# [2] = Drug level in CD1 mouse plasma at 10 mg/kg, ip after 30 mins; format: ADME, organism-based; set-up: dose 10 mg/kg, route intraperitoneal; conditions: read-out: Drug uptake
# [3] = molecular target: T1, D(4) dopamine receptor (Rattus norvegicus) (UniProt P30729); assay: Agonist activity at rat dopamine D4 receptor expressed in HEK293 cells assessed as decrease in forskolin-stimulated levels of cAMP accumulation up to 10 uM; format: functional, cell-based
# T1 sequence (whole entry): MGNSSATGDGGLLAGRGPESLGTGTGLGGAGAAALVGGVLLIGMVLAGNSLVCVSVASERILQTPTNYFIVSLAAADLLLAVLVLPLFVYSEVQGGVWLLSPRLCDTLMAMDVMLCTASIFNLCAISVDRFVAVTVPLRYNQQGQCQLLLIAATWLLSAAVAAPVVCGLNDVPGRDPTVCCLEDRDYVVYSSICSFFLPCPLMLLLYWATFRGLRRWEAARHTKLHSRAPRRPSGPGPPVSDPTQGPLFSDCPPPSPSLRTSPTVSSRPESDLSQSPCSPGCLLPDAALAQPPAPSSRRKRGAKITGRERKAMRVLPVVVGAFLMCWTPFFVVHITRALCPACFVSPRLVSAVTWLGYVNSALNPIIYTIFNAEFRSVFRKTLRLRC
# [4] = molecular target: T2, 5-hydroxytryptamine receptor 1A (Homo sapiens) (UniProt P08908); assay: Displacement of [3H]MPPF from human 5HT1A receptor expressed in HEK293 cells at 1 uM after 90 mins by scintillation counting; format: cell-based; outline: as §1
# T2 sequence (whole entry): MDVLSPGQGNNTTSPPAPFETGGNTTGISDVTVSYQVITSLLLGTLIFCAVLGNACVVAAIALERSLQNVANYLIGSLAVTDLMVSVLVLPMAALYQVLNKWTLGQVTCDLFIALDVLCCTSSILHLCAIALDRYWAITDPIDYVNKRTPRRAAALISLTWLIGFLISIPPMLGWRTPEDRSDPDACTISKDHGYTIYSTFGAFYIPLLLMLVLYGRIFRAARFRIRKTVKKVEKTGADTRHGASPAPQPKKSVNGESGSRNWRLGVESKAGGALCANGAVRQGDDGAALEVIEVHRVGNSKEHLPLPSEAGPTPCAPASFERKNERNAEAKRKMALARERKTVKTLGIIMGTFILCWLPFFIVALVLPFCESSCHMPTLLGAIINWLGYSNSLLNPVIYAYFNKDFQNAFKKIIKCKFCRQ
# [5] = molecular target: T3, 5-hydroxytryptamine receptor 2C (Homo sapiens) (UniProt P28335); assay: Displacement of [3H]mesulergine from human 5HT2C receptor expressed in HEK293 cells at 1 uM after 90 mins by scintillation counting; format: cell-based; outline: as §1
# T3 sequence (whole entry): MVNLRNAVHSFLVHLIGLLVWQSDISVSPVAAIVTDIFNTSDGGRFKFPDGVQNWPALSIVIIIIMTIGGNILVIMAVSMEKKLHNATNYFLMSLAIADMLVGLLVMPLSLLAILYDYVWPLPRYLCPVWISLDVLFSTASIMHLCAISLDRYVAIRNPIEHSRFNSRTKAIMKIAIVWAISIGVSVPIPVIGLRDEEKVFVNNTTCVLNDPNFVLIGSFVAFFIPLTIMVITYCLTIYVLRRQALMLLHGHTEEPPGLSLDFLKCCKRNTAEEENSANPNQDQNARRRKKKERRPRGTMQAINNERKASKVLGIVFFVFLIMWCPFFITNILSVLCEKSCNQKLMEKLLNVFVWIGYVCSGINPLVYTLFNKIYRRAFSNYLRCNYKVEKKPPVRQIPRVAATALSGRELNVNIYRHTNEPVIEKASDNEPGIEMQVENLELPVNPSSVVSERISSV
# [6] = Lipophilicity, log P of the compound; format: physicochemical; conditions: octanol/water
# [7] = molecular target: D(3) dopamine receptor (Homo sapiens) (UniProt P35462); assay: Displacement of [3H]MSP from human dopamine D3 receptor expressed in CHO-K1 cells at 1 uM after 90 mins by scintillation counting; format: cell-based
# Sequence of D(3) dopamine receptor (Homo sapiens) (P35462 whole entry): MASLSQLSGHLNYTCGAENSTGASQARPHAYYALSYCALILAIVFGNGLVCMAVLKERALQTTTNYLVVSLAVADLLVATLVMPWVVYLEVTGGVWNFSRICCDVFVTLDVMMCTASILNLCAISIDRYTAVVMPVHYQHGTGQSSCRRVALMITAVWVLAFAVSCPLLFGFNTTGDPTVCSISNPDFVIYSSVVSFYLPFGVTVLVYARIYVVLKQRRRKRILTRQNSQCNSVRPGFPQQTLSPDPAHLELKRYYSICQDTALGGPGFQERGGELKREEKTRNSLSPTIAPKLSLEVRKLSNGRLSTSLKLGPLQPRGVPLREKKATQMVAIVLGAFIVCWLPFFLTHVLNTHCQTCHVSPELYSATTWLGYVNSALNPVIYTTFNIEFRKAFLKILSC
# Outline: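 Frozen CHO-K1 membranes carrying human D3 receptor, incubated with about […] [3H]methylspiperone and 1 μM compound for 90 min at 25 °C in 50 mM Tris pH 7.4. Nonspecific binding defined with 5 μM 7-OH-DPAT. Filtered on PEI-treated GF/C and scintillation counted; triplicate points, experiment repeated 3–4 times.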
# [8] = Drug level in CD1 mouse brain at 10 mg/kg, ip after 30 mins; format: ADME, organism-based; set-up: dose 10 mg/kg, route intraperitoneal; conditions: read-out: Drug uptake
# [9] = molecular target: T4, D(4) dopamine receptor (Rattus norvegicus, UniProt P30729); assay: Displacement of [3H]MSP from rat dopamine D4 receptor expressed in HEK293 cells after 90 mins by scintillation counting; format: cell-based
# T4 sequence (P30729 whole entry): T1 sequence (whole entry)
# Outline: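 Competition binding on fresh membranes from HEK293 cells stably expressing rat D4 receptor, with about […] [3H]methylspiperone for 90 min at 25 °C in 50 mM Tris pH 7.4; (+)-butaclamol defined nonspecific binding. Filtered and scintillation counted. IC50 converted to Ki by Cheng–Prusoff; triplicates, 3–4 experiments.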
# [10] = molecular target: Cannabinoid receptor 1 (Rattus norvegicus) (UniProt P20272); assay: Displacement of [3H]CP55940 from CB1 receptor in rat brain at 1 uM after 180 mins by scintillation counting
# Sequence of Cannabinoid receptor 1 (Rattus norvegicus) (P20272 whole entry): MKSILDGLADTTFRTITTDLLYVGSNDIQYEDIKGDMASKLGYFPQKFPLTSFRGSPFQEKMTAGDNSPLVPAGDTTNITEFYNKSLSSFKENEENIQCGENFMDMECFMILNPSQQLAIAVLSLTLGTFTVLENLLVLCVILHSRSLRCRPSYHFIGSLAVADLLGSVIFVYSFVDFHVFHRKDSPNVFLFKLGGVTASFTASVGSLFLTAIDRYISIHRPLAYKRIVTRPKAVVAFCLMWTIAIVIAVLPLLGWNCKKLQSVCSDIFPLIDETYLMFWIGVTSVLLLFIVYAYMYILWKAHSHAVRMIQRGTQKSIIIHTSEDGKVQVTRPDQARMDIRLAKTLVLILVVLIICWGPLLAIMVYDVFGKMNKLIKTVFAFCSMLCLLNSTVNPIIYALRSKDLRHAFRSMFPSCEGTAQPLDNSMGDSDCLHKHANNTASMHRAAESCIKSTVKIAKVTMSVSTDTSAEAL
# [11] = molecular target: D(2) dopamine receptor (Rattus norvegicus) (UniProt P61169); assay: Displacement of [3H]MSP from rat dopamine D2L receptor expressed in HEK293 cells at 1 uM after 90 mins by scintillation counting; format: cell-based; outline: as §1
# Sequence of D(2) dopamine receptor (Rattus norvegicus) (P61169 whole entry): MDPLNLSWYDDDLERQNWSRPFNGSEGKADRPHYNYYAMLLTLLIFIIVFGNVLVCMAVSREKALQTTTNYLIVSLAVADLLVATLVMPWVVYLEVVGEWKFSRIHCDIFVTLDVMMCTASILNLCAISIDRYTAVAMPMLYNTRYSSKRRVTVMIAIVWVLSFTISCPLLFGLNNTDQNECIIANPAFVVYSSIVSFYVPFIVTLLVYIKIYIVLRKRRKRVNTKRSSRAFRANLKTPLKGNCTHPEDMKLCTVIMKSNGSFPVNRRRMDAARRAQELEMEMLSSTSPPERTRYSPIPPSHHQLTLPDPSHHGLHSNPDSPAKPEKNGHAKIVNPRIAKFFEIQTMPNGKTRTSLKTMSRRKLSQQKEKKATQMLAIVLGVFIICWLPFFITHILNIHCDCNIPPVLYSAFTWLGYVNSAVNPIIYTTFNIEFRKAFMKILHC
# [12] = molecular target: Sigma non-opioid intracellular receptor 1 (Homo sapiens) (UniProt Q99720); assay: Displacement of [3H](+)-pentazocine from human sigma 1 receptor expressed in MCF7 cells at 1 uM after 180 mins by scintillation counting; format: cell-based
# Sequence of Sigma non-opioid intracellular receptor 1 (Homo sapiens) (Q99720 whole entry): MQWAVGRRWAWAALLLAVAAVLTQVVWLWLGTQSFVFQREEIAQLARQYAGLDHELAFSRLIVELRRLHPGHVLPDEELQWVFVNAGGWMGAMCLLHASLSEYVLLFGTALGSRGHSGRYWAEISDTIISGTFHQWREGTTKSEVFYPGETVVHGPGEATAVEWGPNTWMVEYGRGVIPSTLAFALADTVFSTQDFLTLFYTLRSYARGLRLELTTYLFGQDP
# Outline: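 Membranes from MCF-7 cells stably expressing cloned human σ1 receptor, 0.01–0.05 mg/mL protein, in 50 mM Tris pH 8.0. Incubated 180 min at 37 °C with shaking with 1 nM [3H]-(+)-pentazocine and 1 μM compound; BD1063 defined nonspecific binding. Filtered on PEI-treated GF/C, washed with ice-cold buffer, scintillation counted; triplicates, 3–4 experiments.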
# [13] = system: Plasma; assay: Drug level in CD1 mouse plasma at 10 mg/kg, ip after 30 to 60 mins; format: ADME, organism-based; set-up: dose 10 mg/kg, route intraperitoneal; conditions: in vivo
# Outline: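 Male CD1 mice, 25–30 g, given 10 mg/kg ip in ethanol/PEG 40/saline (10:40:50). Killed at 15–240 min. Plasma (0.2 mL) alkalinised and extracted into dichloromethane with a 1-(2-thiazolyl)piperazine internal standard, then run on gradient reversed-phase HPLC-UV at 264 nm; quantification limit about 100 ng/mL. Mean ± SD, n = 3.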
# [14] = Dissociation constant, pKa of the compound; format: physicochemical
# [15] = Distribution coefficient, log D of the compound at pH 7.4; format: physicochemical; conditions: octanol/water
# [16] = Drug level in CD1 mouse plasma at 10 mg/kg, ip after 15 mins; format: ADME, organism-based; set-up: dose 10 mg/kg, route intraperitoneal; conditions: read-out: Drug uptake
# [17] = Drug level in CD1 mouse brain at 10 mg/kg, ip after 15 mins; format: ADME, organism-based; set-up: dose 10 mg/kg, route intraperitoneal; conditions: read-out: Drug uptake
Compound,logP [6],Ki [9] [nM],Activity [11] [%],Activity [12] [%],pKa [14],also measured
COc1cccc(C(=O)NCCN2CCN(c3ncccc3C#N)CC2)c1,2.55,1.52,4.4,8.3,6.71,Activity [1]: 24%; concentration at 0.5 h [2]: 370 ng/mL; Activity [3]: Active; Activity [4]: 9.3%; Activity [5]: 3.2%; Activity [7]: 5.1%; concentration at 0.5 h [8]: 140 ng/g; Activity [10]: 6.5%; Drug uptake [13]: 0.1 µg/mL
Cc1ccc(N2CCN(CCNC(=O)c3ccc(F)cc3)CC2)cc1,,2.64,29,21,6.31,
O=C(NCCN1CCN(c2noc3ccccc23)CC1)c1ccc(F)cc1,3.79,0.34,89,21,6.43,logD [15]: 3.75
COc1cccc(C(=O)NCCN2CCN(c3noc4ccccc34)CC2)c1,,1.93,84,13,6.24,
COc1cccc(C(=O)NCCN2CCN(c3ccc(C)cc3)CC2)c1,,,,7.2,6.46,logD [15]: 2.78
COc1cccc(C(=O)NCCN2CCN(c3ccc(Cl)cn3)CC2)c1,3.29,,,15,6.45,
COc1cccc(C(=O)NCCN2CCN(c3ccc(Cl)cc3)CC2)c1,,4.97,7.8,22,6.19,
O=C(NCCN1CCN(c2ccc(Cl)cn2)CC1)c1ccc(F)cc1,3.42,2.92,43,33,6.58,
N#Cc1ccc(N2CCN(CCNC(=O)c3ccc(F)cc3)CC2)cc1,3.07,32.7,0,4.6,6.43,
O=C(NCCN1CCN(c2ccc(Cl)cc2)CC1)c1ccc(F)cc1,3.75,1.76,48,29,6.46,
N#Cc1cccnc1N1CCN(CCNC(=O)c2ccc(F)cc2)CC1,2.37,0.93,32,1,6.4,Activity [1]: 53%; Activity [3]: Active; Activity [4]: 29%; Activity [5]: 0%; Activity [7]: 7.2%; concentration at 0.25 h [16]: 130 ng/mL; concentration at 0.25 h [17]: 470 ng/g; Activity [10]: 9.9%; Drug uptake [13]: < 0.1 µg/mL
COc1cccc(C(=O)NCCN2CCN(c3ccc(C#N)cc3)CC2)c1,,63.9,0,27,,
